This passage reports IC50, inhibition of growth and inhibition in vivo results from ChEMBL document CHEMBL2311276, “Synthesis of amidine and bis amidine derivatives and their evaluation for anti-inflammatory and anticancer activity” (Eur J Med Chem, 2013).

Experiment [1] deals with COS-1. The experiment is described as follows: Cytotoxicity against african green monkey COS1 cells after 24 hrs by MTT assay. The experiment is classed as cell-based. To be noted: Chlorocebus aethiops, COS-1, 24 h. In general terms: Formazan colour is commonly taken as a measure of viable cells.
In experiment [2] the test system is PA-1. The experiment is described as follows: Cytotoxicity against human PA1 cells after 24 hrs by MTT assay. The experiment is classed as functional, cell-based. As to conditions: PA-1, 24 h. Put shortly:
(§1)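 Cell lines came from NCCS Pune and were grown in RPMI-1640 with 2 mM glutamine, pH 7.4. Cells were seeded at 5 × 10³ per well and exposed to serial dilutions in DMSO for 24 h, with 0.1% final DMSO as vehicle control. MTT (5 mg/ml) was added for 4 h at 37 °C. Formazan was dissolved in DMSO plus Sorensen glycine buffer (pH 10.5) and read at 570 nm. IC50 came from % inhibition versus vehicle; triplicate, mean ± SD of three experiments.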

The test system of experiment [3] is HepG2. The experiment is described as follows: Cytotoxicity against human HepG2 cells after 24 hrs by MTT assay. As to conditions: HepG2, 24 h. The experiment is classed as functional, cell-based. Put shortly:
as §1

Experiment [4] deals with NCI-H522. The experiment is described as follows: Cytotoxicity against human NCI-H522 cells after 24 hrs by MTT assay. The class given is functional, cell-based. As to conditions: NCI-H522, 24 h. Put shortly:
as §1

For experiment [5], the system named is HCT-15. The experiment is described as follows: Cytotoxicity against human HCT15 cells after 24 hrs by MTT assay. The experiment is classed as functional, cell-based. As to conditions: HCT-15, 24 h. Put shortly: as §1
In experiment [6] the test system is HCT-15. The experiment is described as follows: Cytotoxicity against human HCT15 cells assessed as growth inhibition at 1 x 10 '-5 M after 24 hrs by MTT assay. To be noted: HCT-15, 24 h, read-out: GI. The experiment is classed as functional. In short, it runs like this: (§2)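 MTT screen at a single concentration of 1 × 10⁻⁵ M, 24 h exposure. Seeding was 5 × 10³ cells/well in RPMI-1640 with 2 mM glutamine. Vehicle was 0.1% final DMSO. MTT was added for 4 h at 37 °C, formazan dissolved in DMSO/glycine buffer (pH 10.5), and A570 read. Percent growth inhibition was calculated against vehicle-treated cells; triplicate, mean of three independent experiments.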

In experiment [7] the test system is T47D. The experiment is described as follows: Cytotoxicity against human T47D cells after 24 hrs by MTT assay. The experiment is classed as functional, cell-based. Put shortly: as §1
The subject of experiment [8] is HepG2. The experiment is described as follows: Cytotoxicity against human HepG2 cells assessed as growth inhibition at 1 x 10 '-5 M after 24 hrs by MTT assay. The experiment is classed as functional. As to conditions: HepG2, 24 h, read-out: GI. Put shortly: as §2
Experiment [9] has as its system PA-1. The experiment is described as follows: Cytotoxicity against human PA1 cells assessed as growth inhibition at 1 x 10 '-5 M after 24 hrs by MTT assay. The experiment is classed as functional. As to conditions: PA-1, 24 h, read-out: GI. In short, it runs like this:
as §2

Experiment [10] deals with NCI-H522. The experiment is described as follows: Cytotoxicity against human NCI-H522 cells assessed as growth inhibition at 1 x 10 '-5 M after 24 hrs by MTT assay. To be noted: NCI-H522, 24 h, read-out: GI. The class given is functional. Put shortly: as §2
In experiment [11] the test system is T47D. The experiment is described as follows: Cytotoxicity against human T47D cells assessed as growth inhibition at 1 x 10 '-5 M after 24 hrs by MTT assay. The experiment is classed as functional. To be noted: read-out: GI. Put shortly: as §2
For experiment [12], the system named is Rattus norvegicus. The experiment is described as follows: Antiinflammatory activity in Charles Foster albino rat assessed as inhibition of carrageenan-induced paw edema at 50 mg/kg, po administered 30 mins before carrageenan challenge measured after 1 to 3 hrs by plethysmometer analysis. The class given is functional. Put shortly: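 Rats of both sexes (120–160 g; pregnant females excluded), five per group, were dosed orally at 50 mg/kg. After 30 min, 0.20 mL of freshly prepared 1% carrageenan in 0.9% NaCl was injected into the plantar aponeurosis of the hind paw. Paw volume was read by water plethysmometer before and 1–3 h later. Percent inhibition was taken against a carrageenan-only control group of five rats.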
For orientation: Carrageenan injected into the paw causes an acute inflammation.

As usually defined, the IC50 is the concentration needed to halve the response being measured. The inhibition in vivo is the share of the control response that was lost under treatment.

For the compound `N=C(Nc1ccc(-c2ccc(NC(=N)c3ccncc3)cc2)cc1)c1ccncc1`, the half-inhibitory concentration (IC50) in experiment [1] stood at 50 µM; in [2] it was 42.5 µM; in experiment [3] it was 11.9 µM; in [4] it was 13.4 µM; in experiment [5], 124 µM; in experiment [7], 34.1 µM. Moreover, the inhibition of growth at 10 µM in experiment [6] was found to be 3%; in experiment [8] it was 48%; in experiment [9], 7%; in experiment [10], 36%; in experiment [11], 12%. Besides, the inhibition in vivo at 50 mg/kg in [12] amounted to 15%.

Regarding `N=C(NCCN1CCNCC1)c1ccncc1`, the IC50 in experiment [1] is 147 µM; in experiment [2], 19.3 µM; in experiment [3], 191 µM; in experiment [4] it was 35.3 µM; in [5], 35.4 µM; in [7] it was 184 µM. For the same compound, the inhibition of growth at 10 µM was 13% in experiment [6]; 10% in [8]; 46% in [9]; 17% in [10]; 6% in experiment [11]. In [12], the inhibition in vivo at 50 mg/kg amounted to 0%.

For `N=C(NCCCN1CCN(CCCNC(=N)c2ccccn2)CC1)c1ccccn1`, the 50% inhibitory concentration (IC50) in [1] came to 203 µM; in [2] it was 39.7 µM; in experiment [3] it was 20.8 µM; in experiment [4] it was 22 µM; in experiment [5], 25.1 µM; in experiment [7] it was 22.5 µM. The inhibition of growth at 10 µM was found to be 31% in [6]; 34% in experiment [8]; 31% in experiment [9]; 39% in [10]; 39% in experiment [11]. Also, the inhibition in vivo at 50 mg/kg in experiment [12] was 38%.

As to `N=C(Nc1ccc(-c2ccc(NC(=N)c3cnccn3)cc2)cc1)c1cnccn1`, the IC50 came out at 100 µM in experiment [1]; 17.1 µM in [2]; 20.3 µM in [3]; 14.1 µM in experiment [4]; 11.9 µM in [5]; 62.4 µM in [7]. Also, the inhibition of growth at 10 µM came out at 45% in [6]; 37% in [8]; 43% in experiment [9]; 43% in [10]; 14% in [11]. For the same compound, the inhibition in vivo at 50 mg/kg in experiment [12] came to 31%.
